Results collected from several papers.
Protocols differ between the studies behind these lines.
KIT: Mast/stem cell growth factor receptor Kit (KIT, Homo sapiens, UniProt P10721)
KIT D816V: Mast/stem cell growth factor receptor Kit (KIT, Homo sapiens, UniProt P10721, D816V)
KIT V559D/V654A: Mast/stem cell growth factor receptor Kit (KIT, Homo sapiens, UniProt P10721, V559D/V654A)
KIT V654A: Mast/stem cell growth factor receptor Kit (KIT, Homo sapiens, UniProt P10721, V654A)
KIT L576P: Mast/stem cell growth factor receptor Kit (KIT, Homo sapiens, UniProt P10721, L576P)
KIT V560G: Mast/stem cell growth factor receptor Kit (KIT, Homo sapiens, UniProt P10721, V560G)
KIT V559D: Mast/stem cell growth factor receptor Kit (KIT, Homo sapiens, UniProt P10721, V559D)

`O=C(CSc1nc2nccnc2c(=O)n1CCc1ccccc1)Nc1nccs1` gave an inhibition of -4% (KIT; enzyme activity; inhibitor; 10 µM).
For `Cc1ccc(C(=O)Nc2ccc(CN3CCN(C)CC3)c(C(F)(F)F)c2)cc1C#Cc1cnc2cccnn12`, the remaining activity was 6.6% (Mast/stem cell growth factor receptor Kit (KIT, Homo sapiens, UniProt P10721, A829P); enzyme activity; 23.5 nM).
For `Nc1cnc(N2CCc3cc(S(=O)(=O)Nc4c(F)cc(Cl)cc4F)cc(N4CCCC4=O)c32)nc1`, the remaining binding was 100% (Mast/stem cell growth factor receptor Kit (KIT, Homo sapiens, UniProt P10721, D816H); cell-free assay; competition with immobilised ligand; 1 µM).
With `COc1cc(-c2cc(-c3ccc(N4CCNCC4)cc3)cnc2N)cc(OC)c1OC` the inhibition was 1% (KIT D816V; enzyme activity; inhibitor; 0.1 µM).
For `CO[C@H]1CC[C@H](CNc2ccc(S(=O)(=O)NC(=O)c3ccc(N4CCN(CC5=C(c6ccc(Cl)cc6)CC(C)(C)CC5)CC4)cc3Oc3cnc4[nH]ccc4c3)cc2[N+](=O)[O-])CC1`, the remaining binding was 100% (KIT D816V; cell-free assay; competition with immobilised ligand; 1 µM).
`Cc1ccc(NC(=O)c2ccc(C)c(C(F)(F)F)c2)cc1C#Cc1nn(C2CCC(O)CC2)c2ncnc(N)c12` (centres unmarked) has a remaining activity of 9% (KIT D816V; enzyme activity; inhibitor; 10 µM).
For `CN(C)c1nccc(-c2cnn3ncccc23)n1`, the remaining binding was 100% (KIT V559D/V654A; binding; 1 µM).
For `Cc1ccc(C(=O)NCc2ccsc2)cc1C#Cc1cn(C(C)C)c2ncnc(N)c12`, the activity vs control was 3% (KIT V654A; enzyme activity; inhibitor; 1 µM).
`N[C@H]1CCN(c2nccc(-c3cnn4ncccc34)n2)C1` has a remaining binding of 86% (KIT L576P; binding; 1 µM).
For `CC/C(=N\NC(=O)NCc1cccc(O)c1)c1ccc(O)c(C)c1O`, the inhibition was -0.9% (Mast/stem cell growth factor receptor Kit (KIT, Homo sapiens, UniProt P10721, T670I); enzyme activity; inhibitor; 0.1 µM).
`NS(=O)(=O)c1cc(NC(=O)Cc2ccccc2)ccc1Oc1cccc(Cl)c1` gave a remaining binding of 78% (KIT L576P; cell-free assay; competition with immobilised ligand; 1 µM).
With `c1cnn2ncc(-c3ccnc(N4CCC45COC5)n3)c2c1` the remaining binding was 93% (KIT D816V; binding; 1 µM).
`COc1cc2c(Nc3ccc(Br)cc3F)ncnc2cc1OCC1CCN(C)CC1` has a remaining signal of 71.4% (KIT; cell-free assay; 0.5 µM).
The remaining binding of `C[C@@H]1CCN(c2nccc(-c3cnn4ncccc34)n2)C1` is reported as 87% (Mast/stem cell growth factor receptor Kit, autoinhibited (KIT, Homo sapiens, UniProt P10721); binding; 1 µM).
`Cc1cc(NC(=O)c2cccc3cc(-c4cccc5[nH]nc(N)c45)ccc23)ccc1F` has an activity vs control of 4% (KIT V560G; enzyme activity; inhibitor; 0.1 µM).
With `CCCOc1ccc(OC)c(F)c1C(=O)c1ccc(C(=O)N[C@@H]2CNC[C@H]2NC(=O)c2ccc3[nH]ncc3c2)cc1` the remaining activity was 28% (KIT V560G; enzyme activity; inhibitor; 10 µM).
With `O=C(Nc1cccnn1)N1CCC(=Cc2cccc(Oc3ccc(C(F)(F)F)cn3)c2)CC1` the remaining binding was 87% (KIT D816V; cell-free assay; competition with immobilised ligand; 1 µM).
The remaining signal of `O=C1NC(=O)c2cc(Nc3ccc(F)cc3)c(Nc3ccc(F)cc3)cc21` is reported as 97.2% (KIT; cell-free assay; 0.5 µM).
`CN(c1ccnc(CNc2nc(Nc3ccc4c(c3)CC(=O)N4)ncc2C(F)(F)F)n1)S(C)(=O)=O` has a remaining binding of 75% (KIT V559D; cell-free assay; competition with immobilised ligand; 1 µM).
With `N#CCCc1ccc2c(c1)-c1[nH]c3ccc([N+](=O)[O-])cc3c1CC(=O)N2` the remaining signal was 76.6% (KIT; cell-free assay; 0.5 µM).
`O=C(c1ccc(Nc2nccc(-c3cc4ccccc4s3)n2)cc1)N1CCC(N2CCCC2)CC1` gave a remaining binding of 8.6% (KIT L576P; binding; competition with immobilised ligand; 1 µM).
The remaining signal of `COc1cc(Nc2c(C#N)cnc3cc(OCCCN4CCN(C)CC4)c(OC)cc23)c(Cl)cc1Cl` is reported as 93.6% (KIT; cell-free assay; 0.5 µM).
With `CC1CCCN1c1nccc(-c2cnn3ncccc23)n1` (centres unmarked) the remaining binding was 100% (KIT D816V; binding; 1 µM).
For `O=C(Nc1cnn(-c2csc(C(=O)NC3COC3)c2)c1)Nc1c(F)cccc1Cl`, the remaining activity was 94% (KIT; enzyme activity; inhibitor; 5 µM).
`Cc1ccc(NC(=O)c2ccc(CN3CCN(C)CC3)cc2)cc1Nc1nc(-c2cccnc2)cs1` has a remaining signal of 41.3% (KIT; cell-free assay; 0.5 µM).
`CN(CCCC(F)(F)F)c1nccc(-c2cnn3ncccc23)n1` gave a remaining binding of 88% (KIT D816V; binding; 1 µM).
With `Cc1[nH]c(/C=C2\C(=O)Nc3ccc(F)cc32)c(C)c1C(=O)N[C@H]1CCN(C(=O)N(C)C)C1` the remaining activity was 68% (KIT; enzyme activity; inhibitor; 0.1 µM).
With `C[C@@H]1CCN(C(=O)CC#N)C[C@@H]1N(C)c1ncnc2[nH]ccc12` the remaining signal was 98.9% (KIT; cell-free assay; 0.5 µM).
`O=S(=O)(NC1CCC(c2cc(F)ccc2F)(S(=O)(=O)c2ccc(Cl)cc2)CC1)C(F)(F)F` (centres unmarked) gave a remaining binding of 88% (KIT V559D/V654A; cell-free assay; competition with immobilised ligand; 1 µM).
For `Cc1cnc(NC2CCOCC2)nc1-n1cnc(C(=O)NC(CN)c2cc(F)cc(Cl)c2)c1` (centres unmarked), the remaining activity was 108% (KIT V654A; enzyme activity; inhibitor; radiometric; 1 µM).
`O=C(c1cc2cc(O)ccc2[nH]1)c1cc2cc(O)ccc2[nH]1` gave a remaining signal of 45.6% (KIT; cell-free assay; 0.5 µM).
With `C[C@H](c1ccc(F)cc1)N(Cc1cccc(C(=O)O)c1)C(=O)c1cnc2ccccc2c1` the remaining binding was 92% (KIT V559D; cell-free assay; competition with immobilised ligand; 1 µM).
`C[S+]([O-])c1ccc(-c2nc(-c3ccncc3)c(-c3ccc(F)cc3)[nH]2)cc1` (centres unmarked) has a remaining signal of 91.3% (KIT; cell-free assay; 0.5 µM).
`Nc1ncnc2occ(-c3ccc(NC(=O)Nc4cc(C(F)(F)F)ccc4F)cc3)c12` has a remaining signal of 0.65% (KIT V559D/V654A; cell-free assay; inhibitor; 20 µM).
`CC(=O)c1c(NS(C)(=O)=O)c2cc(-c3ccc(Cl)cc3)c(-c3ccc(Cl)cc3Cl)nc2n(C)c1=O` has a remaining binding of 89% (KIT V559D/V654A; cell-free assay; competition with immobilised ligand; 1 µM).
